≈ marks a conversion by molar mass, not a printed value.
Legend:
Assay type in all cases: functional
Candida albicans = assay: Antifungal activity against Candida albicans ATCC 10231 after 24 hrs by broth microdilution assay
Outline: (§1)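 ATCC strain in 96-well broth microdilution, run in duplicate following NCCLS guidance. Samples were dissolved in DMSO, then diluted in Triptone as serial dilutions: final 16 to 0.031 mg/mL for extracts, 2 to 0.0078 mg/mL for the pure compound. Inoculum suspension was 10^5 CFU/mL. Growth-control and DMSO blank wells were included. Plates were incubated 24 h at 37 °C. MIC is the lowest concentration inhibiting visible growth.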

Staphylococcus aureus = assay: Antibacterial activity against Staphylococcus aureus ATCC 6538 after 24 hrs by broth microdilution assay
Outline: (§2)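 Broth microdilution in Triptone, in duplicate, per NCCLS. Samples dissolved in DMSO, then diluted in Triptone; final concentrations 2 to 0.0078 mg/mL for the pure compound and 16 to 0.031 mg/mL for extracts. Inoculum 10^5 CFU/mL. Incubation 24 h at 37 °C, read visually from below. MIC taken as the lowest concentration inhibiting growth. Controls: growth without sample, and DMSO blank.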

[1] = test system: Staphylococcus epidermidis; assay: Antibacterial activity against Staphylococcus epidermidis ATCC 12228 after 24 hrs by broth microdilution assay; outline: as §2
Bacillus spizizenii = assay: Antibacterial activity against Bacillus subtilis subsp. […] after 24 hrs by broth microdilution assay; outline: as §1
Escherichia coli = assay: Antibacterial activity against Escherichia coli ATCC 8739 after 24 hrs by broth microdilution assay; outline: as §2
Pseudomonas aeruginosa = assay: Antibacterial activity against Pseudomonas aeruginosa ATCC 9027 after 24 hrs by broth microdilution assay; outline: as §2
Aspergillus niger = assay: Antifungal activity against Aspergillus niger ATCC 16404 after 24 hrs by broth microdilution assay; settings: ATCC 16404, 24 h; outline: as §2
[2] = Antioxidant activity assessed as DPPH reducing activity
Outline: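 DPPH radical (0.025 g/L in MeOH, prepared daily) mixed with sample in MeOH, maximum concentration 200 µg/mL; vehicle control. Absorbance read at 515 nm after 10 min. Remaining DPPH calculated from a calibration curve. α-Tocopherol served as positive control. Run in triplicate; EC50 obtained by the Litchfield and Wilcoxon method.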

NYSTATIN
MIC (Candida albicans): 1 µg/mL

GENTAMICIN
MIC (Staphylococcus aureus): 1 µg/mL | MIC [1]: 1 µg/mL | MIC (Bacillus spizizenii): 1 µg/mL | MIC (Escherichia coli): 4 µg/mL | MIC (Pseudomonas aeruginosa): 4 µg/mL

O=C(/C=C/c1ccc(O)c(O)c1)O[C@H](Cc1ccc(O)c(O)c1)C(=O)O [ROSMARINIC ACID]
MIC (Candida albicans; ATCC 10231, 24 h): > 2000 µg/mL | MIC (Staphylococcus aureus; ATCC 6538, 24 h): 120 µg/mL (≈ 333 µM) | MBC (Staphylococcus aureus; ATCC 6538, 48 h, in the assay text read “48 hrs” for “24 hrs”): 120 µg/mL (≈ 333 µM) | MIC (Aspergillus niger): > 2000 µg/mL | MIC ([1]; ATCC 12228, 24 h): 120 µg/mL (≈ 333 µM) | MBC ([1]; ATCC 12228, 48 h, in the assay text read “48 hrs” for “24 hrs”): 120 µg/mL (≈ 333 µM) | MBC (Bacillus spizizenii; ATCC 6633, 24 h, in the assay text read “ATCC 6633” for “ATCC 9027”): 120 µg/mL (≈ 333 µM) | MIC (Escherichia coli; ATCC 8739, 24 h): > 2000 µg/mL | EC50 [2]: 3.1 µg/mL (≈ 8.6 µM) | MIC (Pseudomonas aeruginosa; ATCC 9027, 24 h): > 2000 µg/mL

Cc1c(C)c2c(c(C)c1O)CC[C@@](C)(CCC[C@H](C)CCC[C@H](C)CCCC(C)C)O2 [ALPHA-TOCOPHEROL]
EC50 [2]: 10.1 µg/mL (≈ 23.4 µM)

— ChEMBL document CHEMBL1141355, “Triterpene, antioxidant, and antimicrobial compounds from Melissa officinalis” (J Nat Prod, 2007)
